A word on the IC50: it is the point on the concentration scale where inhibition reaches its midpoint. A higher IC50 goes with weaker potency.

What all share (type): functional, cell-based
Test [1] relates to Ca-Ski. As to the kind of experiment: Antiproliferative activity against human CaSki cells after 48 hrs by MTT assay. The essentials:
(§1)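 Cytotoxicity was read by MTT method on human Caski cervical, MDA-MB-231 breast, CNE2 nasopharyngeal and HepG2 hepatocellular carcinoma lines. Mitomycin C served as positive control, and medium containing 0.1% DMSO was the negative control. IC50 values are reported in μM. Other details follow an earlier protocol.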
(In general: Tetrazolium dyes change colour on reduction, which living cells bring about.)

Test [2] relates to MDA-MB-231. As to the kind of experiment: Antiproliferative activity against human MDA-MB-231 cells after 48 hrs by MTT assay. Particulars: MDA-MB-231, 48 h. The essentials:
as §1

Test [3] deals with CNE-2. The test can be described thus: Antiproliferative activity against human CNE2 cells after 48 hrs by MTT assay. The note with it: CNE-2, 48 h. The gist of the method:
as §1

Test [4] relates to HepG2. The test can be described thus: Antiproliferative activity against human HepG2 cells after 48 hrs by MTT assay. Particulars: HepG2, 48 h. The gist of the method: as §1

Bounds are passed on as bounds.

`C=C1C(=O)O[C@@H]2/C=C(/COC(C)=O)[C@@H](OC(C)=O)C/C=C(\C)C[C@@H](OC(=O)/C(C)=C/CO)[C@@H]12`: the IC50 in test [1], in test [2], in test [3] and in test [4] was more than 10 µM each time.

As to `C=C1C(=O)O[C@@H]2/C=C(/CO)[C@@H](OC(C)=O)C/C=C(\C)C[C@@H](OC(=O)/C(C)=C/C)[C@@H]12`, the IC50 in test [1], in test [2], in test [3] and in test [4] was more than 10 µM throughout.

Consider `C=C1C(=O)O[C@@H]2/C=C(/C)[C@@H](OC(C)=O)[C@H](O)/C=C(\C)C[C@@H](OC(=O)/C(=C\C)CO)[C@@H]12`, for which the IC50 in test [1], in test [2], in test [3] and in test [4] was more than 10 µM throughout.

With `CO[C@@]12[C@H](COC(N)=O)C3=C(C(=O)C(C)=C(N)C3=O)N1C[C@@H]1N[C@@H]12` [MITOMYCIN], the IC50 was more than 10 µM in test [1], 4.4 µM in test [2], more than 10 µM in test [3] and more than 10 µM in test [4].

On to `C=C1C(=O)O[C@@H]2/C=C(/C)[C@@H](OC(C)=O)C/C=C(\C)C[C@@H](OC(=O)/C(=C\C)CO)[C@@H]12`, for which the IC50 was more than 10 µM in test [1], 0.8 µM in test [2], more than 10 µM in test [3] and 3.6 µM in test [4].

For the compound `C=C1C(=O)O[C@@H]2/C=C(/CO)[C@@H](OC(C)=O)C[C@@H](O)C(=C)C[C@@H](OC(=O)/C(=C\C)CO)[C@@H]12`, the IC50 in test [1], in test [2], in test [3] and in test [4] was more than 10 µM each time.

For `C=C1C(=O)O[C@@H]2/C=C(/C)[C@@H](OC(C)=O)C[C@@H](O)C(=C)C[C@@H](OC(=O)/C(=C\C)CO)[C@@H]12`, the half-maximal inhibitory concentration (IC50) in test [1], in test [2], in test [3] and in test [4] was more than 10 µM each time.

Consider `C=C1C(=O)O[C@@H]2/C=C(/C)[C@H](OC(C)=O)C/C=C(\C)C[C@@H](OC(=O)/C(=C\C)CO)[C@@H]12`, for which the IC50 is more than 10 µM in test [1], 3.3 µM in test [2], more than 10 µM in test [3] and 6.3 µM in test [4].

Take `C=C1C(=O)O[C@@H]2/C=C(/C)[C@@H](OC(C)=O)[C@H](OC(C)=O)/C=C(\C)C[C@@H](OC(=O)/C(=C\C)CO)[C@@H]12`: the IC50 in test [1], in test [2], in test [3] and in test [4] was more than 10 µM each time.

As to `C=C1C(=O)O[C@@H]2/C=C(/CO)[C@@H](OC(C)=O)C/C=C(\C)C[C@@H](OC(=O)/C(=C\C)CO)[C@@H]12`, the IC50 is more than 10 µM in test [1], more than 10 µM in test [2], more than 10 µM in test [3] and 7.6 µM in test [4].

Source of the values: ChEMBL document CHEMBL4130604, “Germacrane-Type Sesquiterpenoids with Antiproliferative Activities from Eupatorium chinense” (J Nat Prod, 2018).
